The source of these data is article PMC5599970 (Hepatology (Baltimore, Md.), 2017).

One series has as its system hepatic DNL. The following applies: subjects with type 2 diabetes mellitus and hypertriglyceridemia; cited from earlier work.
Series [1] in a line: Safety: treatment-emergent adverse events after a single oral dose. Format: in vivo, human. The method, boiled down:
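TEAEs were any events after study medication and were coded to MedDRA v18.0. Events were attributed to the period's treatment, and events between acetate infusion and first dosing were counted separately. Monitoring included physical exams, vital signs (hours 0, 5.5, 10.5), clinical laboratory tests (day −1 and hour 10) and screening ECG.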

The test system of series [2] is hepatic de novo lipogenesis (DNL). As to the kind of experiment: PK-PD analysis of plasma exposure versus fractional DNL. It counts as in vivo, human. As to conditions: all dose groups. The essentials:
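Each subject's time-matched plasma levels (sampled predose and hourly to 10 h, HPLC-MS/MS) were paired with fasting-adjusted fractional DNL at every sampling point for every dose group. The plasma levels at which 70% and 90% inhibition of maximal DNL occurred were read from these paired data.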

Series [3] can be described thus: Hepatic extraction in preclinical studies. It counts as in vivo. As to conditions: cynomolgus monkeys, unpublished data.
A short description of series [4]: Serum lipids, leptin, adiponectin, glucose and blood ketones. It counts as in vivo, human. As to conditions: single dose of 20, 50, or 200 mg. The method, boiled down: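 Blood was drawn at protocol-specified times during the fasted, fructose-fed crossover periods. Serum lipids and blood ketones (ketometer) were measured by a clinical laboratory. Leptin and adiponectin were measured by solid-phase ELISA.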

Series [5] concerns hepatic de novo lipogenesis (DNL). As to the kind of experiment: Fructose-stimulated fractional hepatic DNL. Format: in vivo, human. The following applies: for Inhibition of fasting-adjusted fractional DNL AUEC relative to placebo: 10-hour period; for Inhibition of fasting-adjusted fractional DNL AUEC relative to placebo / Mean reduction of fasting-adjusted DNL at 10 hours postdose relative to placebo: mean ± SEM. The essentials:
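Overweight/obese men (18–50 y, BMI 25–32 kg/m²), 10/dose, placebo crossover, ≥5-day washout, fasted from hour −12. IV [1-13C]acetate (10 g in 1,000 mL 0.45% saline, 50 mL/hour, 19 h) from hour −9; capsule at hour 0; fructose 250 mg/kg every 30 min to hour +9.5. VLDL-TG palmitate by GC-MS/MIDA, hours −1 to +10; fasting-baseline-subtracted, AUEC, expressed relative to placebo.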

For series [6] the following is noted: single doses between 30 and 1,000 mg; healthy adults; cited from earlier work.
A short description of series [7]: Plasma pharmacokinetics after a single oral dose. Format: in vivo. The following applies: human. The essentials: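 Single oral capsule dose with 240 mL water in fasted men during fructose feeding, n = 10/group. Plasma was sampled predose and hourly through 10 h. Levels were measured by validated HPLC-MS/MS, with a lower limit of quantitation of 0.5 ng/mL. Noncompartmental parameters were calculated from actual sample times.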

In the case of `CCc1ccc(CCOc2ccc(CC3SC(=O)NC3=O)cc2)nc1` (stereo not shown) [pioglitazone], the “Reduction of hepatic DNL” value with hepatic DNL was 40%.
On to `COc1ccccc1[C@H](Cn1c(=O)n(C(C)(C)C(=O)O)c(=O)c2c(C)c(-c3ncco3)sc21)OC1CCOCC1` [NDI‐010976], for which the “Number of subjects with TEAEs (% of subjects dosed)” value in series [1] (20 mg) is on record as 3 (33%) subjects (%); in series [1] (50 mg) it was 7 (70%) subjects (%); in series [1] (200 mg) it was 5 (50%) subjects (%); in series [1] (Total, all doses), 15 (52%) subjects (%). Besides, the “Number of subjects without TEAEs (% of subjects dosed)” value is on record as 6 (67%) subjects (%) in series [1] (20 mg); 3 (30%) subjects (%) in series [1] (50 mg); 5 (50%) subjects (%) in series [1] (200 mg); 14 (48%) subjects (%) in series [1] (Total, all doses). The “Deaths, serious AEs, Grade 3 or higher TEAEs” value in series [1] (single oral doses 20 to 200 mg) is “no deaths, serious AEs, or Grade 3 or higher TEAEs”. Moreover, in series [1] (single oral doses 20 to 200 mg), the Safety and tolerability entry is “safe and well tolerated”. In addition, in series [2] (one data point outlier), the “Plasma concentration associated with at least 70% inhibition of fractional DNL” value was > 2.2 ng/mL. Moreover, the “Plasma concentration yielding >90% inhibition of fractional DNL” value in series [2] (two data point outliers) is listed as > 4.0 ng/mL. In series [3], the Hepatic extraction result is “approximately 94%”. In addition, the “Effects on serum glucose, lipids, leptin, adiponectin, blood ketones” value in series [4] is recorded as “no significant NDI‐010976 effects”. Besides, the “Inhibition of fasting-adjusted fractional DNL AUEC relative to placebo” value in series [5] (20 mg single oral dose) is “approximately 70 ± 6%”; in series [5] (50 mg single oral dose), ~85 ± 3%; in series [5] (200 mg single oral dose), ~104 ± 2%. The “Mean reduction of fasting-adjusted DNL at 10 hours postdose relative to placebo” value is “approximately 41 ± 9%” in series [5] (20 mg single oral dose), ~53 ± 9% in series [5] (50 mg single oral dose) and ~94 ± 4% in series [5] (200 mg single oral dose). In addition, the “Inhibition of fractional DNL at 2 hours postdose” value in series [5] (20 mg, mean ± standard deviation) is on record as 60 ± 26%. In series [5] (50 mg single dose, 10-hour period vs matched placebo period), the “Inhibition of DNL by fasting-adjusted DNL AUEC, all subjects” value is on record as > 70%. For the same compound, the “Inhibition of DNL, all subjects” value in series [5] (200 mg single dose) is on record as “complete or near complete inhibition of DNL”. Moreover, the Tolerability result in series [6] was “well tolerated”. In series [7], the Tmax (as a rule, the time from dosing to the highest level) was 1 to 2 h. For the same compound, the maximum concentration (Cmax) – broadly, the peak of the concentration-time curve – in series [7] (20 mg) came to 43.4 ng/mL. This compound also gave a concentration at 2 h in series [7] (20 mg) of 5.7 to 23.5 ng/mL.
